Experimental data published in ChEMBL document CHEMBL1132232, “7alpha-Iodo and 7alpha-fluoro steroids as androgen receptor-mediated imaging agents” (J Med Chem, 1999).

Tests used:
[1] = test system: Rattus norvegicus; test: Distribution of tissue Radioactivity following Intravenous injection into castrated male rat fat at 1 hour time; type: ADME, organism-based, Adipose tissue; conditions: in vivo
Summary of the method: (§1)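 Male Sprague–Dawley rats, about 250 g, were castrated and injected the next day via the tail vein with 5.4 μCi (2.4 pmol) of 125I tracer in ethanol/saline (1:4). There were 5–6 rats per group. At 0.5, 1, 2 or 4 h, rats were ether-anesthetized and killed by exsanguination. Tissues were dissected, weighed and counted, giving % injected dose/g and prostate/blood ratios.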

[2] = test system: Rattus norvegicus; test: Distribution of tissue Radioactivity following Intravenous injection into castrated male rat fat at 2 hours time; type: ADME, organism-based, Adipose tissue; conditions: in vivo; summary of the method: as §1
[3] = test system: Rattus norvegicus; test: Distribution of tissue Radioactivity following Intravenous injection into castrated male rat kidney at 1 hour time; type: ADME, organism-based; conditions: in vivo; summary of the method: as §1
[4] = test system: Rattus norvegicus; test: Distribution of tissue Radioactivity following Intravenous injection into castrated male rat kidney at 2 hours time; type: ADME, organism-based; conditions: in vivo; summary of the method: as §1
[5] = test system: Rattus norvegicus; test: Distribution of tissue Radioactivity following Intravenous injection into castrated male rat lung at 1 hour time; type: ADME, organism-based; conditions: in vivo; summary of the method: as §1
[6] = test system: Rattus norvegicus; test: Distribution of tissue Radioactivity following Intravenous injection into castrated male rat lung at 2 hours time; type: ADME, organism-based; conditions: in vivo; summary of the method: as §1
[7] = test system: Rattus norvegicus; test: Distribution of tissue Radioactivity following Intravenous injection into castrated male rat muscle at 0.5 hours time; type: ADME, organism-based; conditions: in vivo; summary of the method: as §1
[8] = test system: Rattus norvegicus; test: Distribution of tissue Radioactivity following Intravenous injection into castrated male rat muscle at 4 hours time; type: ADME, organism-based; conditions: in vivo; summary of the method: as §1
[9] = test system: Rattus norvegicus; test: Distribution of tissue Radioactivity following Intravenous injection into castrated male rat prostate at 0.5 hours time; type: ADME, organism-based, Prostate gland; conditions: in vivo; summary of the method: as §1
[10] = test system: Rattus norvegicus; test: Distribution of tissue Radioactivity following Intravenous injection into castrated male rat prostate at 4 hours time; type: ADME, organism-based, Prostate gland; conditions: in vivo; summary of the method: as §1
[11] = test system: Rattus norvegicus; test: Distribution of tissue Radioactivity following Intravenous injection into castrated male rat prostate/blood at 1 hours time; type: ADME, organism-based; conditions: other tissue; summary of the method: as §1
[12] = test system: Rattus norvegicus; test: Distribution of tissue Radioactivity following Intravenous injection into castrated male rat prostate/blood at 2 hours time; type: ADME, organism-based; conditions: other tissue; summary of the method: as §1
[13] = test system: Rattus norvegicus; test: Distribution of tissue Radioactivity following Intravenous injection into castrated male rat spleen at 1 hour time; type: ADME, organism-based; conditions: in vivo; summary of the method: as §1
[14] = test system: Rattus norvegicus; test: Distribution of tissue Radioactivity following Intravenous injection into castrated male rat spleen at 2 hours time; type: ADME, organism-based; conditions: in vivo; summary of the method: as §1
[15] = test system: Rattus norvegicus; test: Distribution of tissue Radioactivity following Intravenous injection into castrated male rat blood at 1 hour time; type: ADME, organism-based; conditions: in vivo; summary of the method: as §1
[16] = test system: Rattus norvegicus; test: Distribution of tissue Radioactivity following Intravenous injection into castrated male rat blood at 2 hours time; type: ADME, organism-based; conditions: in vivo; summary of the method: as §1
[17] = test system: Rattus norvegicus; test: Distribution of tissue Radioactivity following Intravenous injection into castrated male rat fat at 0.5 hours time; type: ADME, organism-based, Adipose tissue; conditions: in vivo; summary of the method: as §1
[18] = test system: Rattus norvegicus; test: Distribution of tissue Radioactivity following Intravenous injection into castrated male rat fat at 4 hours time; type: ADME, organism-based, Adipose tissue; conditions: in vivo; summary of the method: as §1
[19] = test system: Rattus norvegicus; test: Distribution of tissue Radioactivity following Intravenous injection into castrated male rat kidney at 0.5 hours time; type: ADME, organism-based; conditions: in vivo; summary of the method: as §1
[20] = test system: Rattus norvegicus; test: Distribution of tissue Radioactivity following Intravenous injection into castrated male rat kidney at 4 hours time; type: ADME, organism-based; conditions: in vivo; summary of the method: as §1
[21] = test system: Rattus norvegicus; test: Distribution of tissue Radioactivity following Intravenous injection into castrated male rat liver at 1 hour time; type: ADME, organism-based; conditions: in vivo; summary of the method: as §1
[22] = test system: Rattus norvegicus; test: Distribution of tissue Radioactivity following Intravenous injection into castrated male rat liver at 2 hours time; type: ADME, organism-based; conditions: in vivo; summary of the method: as §1
[23] = test system: Rattus norvegicus; test: Distribution of tissue Radioactivity following Intravenous injection into castrated male rat blood at 0.5 hours time; type: ADME, organism-based; conditions: in vivo; summary of the method: as §1
[24] = test system: Rattus norvegicus; test: Distribution of tissue Radioactivity following Intravenous injection into castrated male rat blood at 4 hours time; type: ADME, organism-based; conditions: in vivo; summary of the method: as §1
[25] = test system: Rattus norvegicus; test: Distribution of tissue Radioactivity following Intravenous injection into castrated male rat thyroid at 0.5 hours time; type: ADME, organism-based, Thyroid gland; conditions: in vivo; summary of the method: as §1

C[C@]12CCC(=O)CC1C[C@@H](I)[C@@H]1[C@@H]2CC[C@@]2(C)[C@H]1CC[C@]2(C)O (stereo not given in full)
Dose/g [1]: 0.25%
Dose/g [2]: 0.2%
Dose/g [3]: 0.27%
Dose/g [4]: 0.25%
Biodistribution [5]: 0.24%
Biodistribution [6]: 0.24%
Biodistribution [7]: 0.06%
Biodistribution [8]: 0.07%
Biodistribution [9]: 0.21%
Biodistribution [10]: 0.44%
Biodistribution [11]: 1.17%
Biodistribution [12]: 1.43%
Biodistribution [13]: 0.16%
Biodistribution [14]: 0.15%
Biodistribution [15]: 0.33%
Biodistribution [16]: 0.31%
Biodistribution [17]: 0.2%
Biodistribution [18]: 0.17%
Biodistribution [19]: 0.26%
Biodistribution [20]: 0.23%
Biodistribution [21]: 0.29%
Biodistribution [22]: 0.23%
Dose/g [23]: 0.3%
Dose/g [24]: 0.37%
Biodistribution [25]: 1.58%
